Assay results reported in ChEMBL document CHEMBL2202989, “New adamantane phenylalkylamines with σ-receptor binding affinity and anticancer activity, associated with putative antagonism of neuropathic pain” (J Med Chem, 2012).

Tests used:
[1] = Growth inhibition of human MSC cells after 48 hrs by SRB assay; assay type: cell-based
Summary of the method: (§1)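 Cells grown in RPMI 1640 with 5% heat-inactivated FCS, 2 mM L-glutamine and antibiotics, 37 °C, 5% CO2. Seeded at 3500–30000 cells/well and left 24 h before dosing. DMSO solutions added at 10-fold dilutions from 100 to 0.01 μM for 48 h. Cells TCA-fixed and SRB-stained, absorbance read at 540 nm; GI50 derived against the time-zero plate.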

MIA PaCa-2 = assay: Growth inhibition of human MIAPaCa2 cells after 48 hrs by SRB assay; assay type: functional; settings: MIA PaCa-2, 48 h; for CC50: read-out: LC50 (the source's name); summary of the method: as §1
HUVEC = assay: (§2) Growth inhibition of human HUVEC cells after 48 hrs by SRB assay; assay type: cell-based; settings: huvec, 48 h; summary of the method: as §1
[2] = as §2; assay type: cell-based; settings: HUVEC cells; summary of the method: as §1
OVCAR-5 = assay: Growth inhibition of human OVCAR5 cells after 48 hrs by SRB assay; assay type: functional; settings: OVCAR-5, 48 h; for CC50: read-out: LC50 (the source's name); summary of the method: as §1
HCT-15 = assay: Growth inhibition of human HCT15 cells after 48 hrs by SRB assay; assay type: functional; settings: HCT-15, 48 h; for CC50: read-out: LC50 (the source's name); summary of the method: as §1
PC-3 = assay: Growth inhibition of human PC3 cells after 48 hrs by SRB assay; assay type: functional; settings: PC-3, 48 h; for CC50: read-out: LC50 (the source's name); summary of the method: as §1
BXPC-3 = assay: Growth inhibition of human BxPC3 cells after 48 hrs by SRB assay; assay type: functional; settings: BXPC-3, 48 h; summary of the method: as §1
U-251 = assay: Growth inhibition of human U251 cells after 48 hrs by SRB assay; assay type: functional; settings: U-251, 48 h; for CC50: read-out: LC50 (the source's name); summary of the method: as §1
MCF7 = assay: Growth inhibition of human MCF7 cells after 48 hrs by SRB assay; assay type: functional; settings: MCF7, 48 h; for CC50: read-out: LC50 (the source's name); summary of the method: as §1
SK-HEP1 = assay: Growth inhibition of human SKHEP1 cells after 48 hrs by SRB assay; assay type: functional; settings: SK-HEP1, 48 h; for CC50: read-out: LC50 (the source's name); summary of the method: as §1
IGROV-1 = assay: Growth inhibition of human IGROV1 cells after 48 hrs by SRB assay; assay type: functional; settings: IGROV-1, 48 h; for CC50: read-out: LC50 (the source's name); summary of the method: as §1
[3] = (§3) Growth inhibition of human NHDF cells after 48 hrs by SRB assay; assay type: cell-based; settings: NHDF cells; summary of the method: as §1
NHDF = assay: as §3; assay type: cell-based; settings: nhdf, 48 h; summary of the method: as §1
HCT-116 = assay: Growth inhibition of human HCT116 cells after 48 hrs by SRB assay; assay type: functional; settings: HCT-116, 48 h; summary of the method: as §1
DU-145 = assay: Growth inhibition of human DU145 cells after 48 hrs by SRB assay; assay type: functional; settings: DU-145, 48 h; for CC50: read-out: LC50 (the source's name); summary of the method: as §1
HL-60(TB) = assay: Growth inhibition of human HL-60(TB) cells after 48 hrs by SRB assay; assay type: functional; settings: HL-60, 48 h
Summary of the method: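 Cells kept in RPMI 1640 with 5% FCS at 37 °C, 5% CO2, and seeded 24 h before dosing. Compound given from DMSO at 10-fold dilutions, 100 to 0.01 μM, for 48 h. Cells fixed with TCA, stained with SRB, absorbance read at 540 nm. GI50 taken from a time-zero plate.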

[4] = read-out: LC50 (the source's name)

Row | SMILES | TGI [1] | LC50 (HUVEC) | TGI (HUVEC) | GI50 at 48 h [2] | GI50 (HCT-15) | TGI (HCT-15) | CC50 (HCT-15) | GI50 (PC-3) | TGI (PC-3) | CC50 (PC-3) | GI50 (BXPC-3) | LC50 (BXPC-3) | TGI (BXPC-3) | GI50 (U-251) | TGI (U-251) | CC50 (U-251) | GI50 (MCF7) | TGI (MCF7) | CC50 (MCF7) | GI50 (SK-HEP1) | also measured
1 | CCN1CCN(CCc2ccc(C(c3ccccc3)C34CC5CC(CC(C5)C3)C4)cc2)CC1 (stereo not given) | 2.93 µM | 9.62 µM | 7.36 µM | 5.1 µM | 5.64 µM | 17.2 µM | 0.1 µM | 4.83 µM | 9.53 µM | 0.0867 µM | 8.35 µM | 0.0898 µM | 45.2 µM | 3.54 µM | 6.19 µM | 0.00847 µM | 3.9 µM | 8.5 µM | 0.0971 µM | 4.14 µM | GI50 (MIA PaCa-2): 20.9 µM; TGI (MIA PaCa-2): 49.2 µM; CC50 (MIA PaCa-2): 0.0775 µM; GI50 (OVCAR-5): 28.1 µM; TGI (OVCAR-5): 53.8 µM; CC50 (OVCAR-5): 0.0685 µM; TGI (SK-HEP1): 7.66 µM; CC50 (SK-HEP1): 0.1 µM; GI50 (IGROV-1): 4.49 µM; TGI (IGROV-1): 9.83 µM; CC50 (IGROV-1): 0.0968 µM; GI50 at 48 h [3]: 7.31 µM; LC50 (NHDF): 100 µM; TGI (NHDF): 83.6 µM
2 | CCN1CCN(CCCc2ccc(C(c3ccccc3)C34CC5CC(CC(C5)C3)C4)cc2)CC1 (stereo not given) | 8.69 µM | 9.4 µM | 6.73 µM | 4.07 µM | 4.09 µM | 7.64 µM | 0.0473 µM | 4.79 µM | 7.84 µM | 0.0109 µM | 5.3 µM | 0.1 µM | 10.6 µM | 4.29 µM | 6.69 µM | 0.00909 µM | 3.05 µM | 5.87 µM | 0.00861 µM | 3.41 µM | GI50 (HCT-116): 3.29 µM; TGI (HCT-116): 5.9 µM; CC50 (HCT-116; [4]): 0.00852 µM; TGI (SK-HEP1): 6.01 µM; CC50 (SK-HEP1): 0.00861 µM; GI50 (DU-145): 5.33 µM; TGI (DU-145): 8.5 µM; CC50 (DU-145): 0.0117 µM; GI50 at 48 h [3]: 5.04 µM; LC50 (NHDF): 100 µM; TGI (NHDF): 36.6 µM
3 | c1ccc(C(c2ccc(CCN3CCCCC3)cc2)C23CC4CC(CC(C4)C2)C3)cc1 (stereo not given) | 18.3 µM | 100 µM | 9.33 µM | 5.31 µM | 9.12 µM | 43.7 µM | 0.082 µM | 11.6 µM | 41.2 µM | 0.092 µM | 64.7 µM | 0.1 µM | 100 µM | 24.8 µM | 55.8 µM | 0.0867 µM | 6.93 µM | 42.4 µM | 0.0985 µM | 8.61 µM | GI50 (MIA PaCa-2): 35.5 µM; TGI (MIA PaCa-2): 63.3 µM; CC50 (MIA PaCa-2): 0.0911 µM; GI50 (OVCAR-5): 37.3 µM; TGI (OVCAR-5): 67.8 µM; CC50 (OVCAR-5): 0.0977 µM; TGI (SK-HEP1): 58.2 µM; CC50 (SK-HEP1): 0.1 µM; GI50 (IGROV-1): 17.7 µM; TGI (IGROV-1): 43.7 µM; CC50 (IGROV-1): 0.0687 µM; GI50 at 48 h [3]: 18.6 µM; LC50 (NHDF): 99.34 µM; TGI (NHDF): 59 µM
4 | c1ccc(C(c2ccc(CN3CCNCC3)cc2)C23CC4CC(CC(C4)C2)C3)cc1 (stereo not given) | 3.14 µM | 17.43 µM | 5.98 µM | 2.91 µM | 3.28 µM | 5.76 µM | 0.00824 µM | 3.89 µM | 7.52 µM | 0.0692 µM | 4.3 µM | 0.00951 µM | 6.9 µM | 3.41 µM | 5.92 µM | 0.00843 µM | 2.45 µM | 5.51 µM | 0.00857 µM | 3.51 µM | TGI (SK-HEP1): 6.17 µM; CC50 (SK-HEP1): 0.00884 µM; GI50 (DU-145): 4.23 µM; TGI (DU-145): 17.8 µM; CC50 (DU-145): 0.0392 µM; GI50 at 48 h [3]: 3.66 µM; LC50 (NHDF): 9.73 µM; TGI (NHDF): 6.69 µM; GI50 (HL-60(TB)): 0.00448 µM; TGI (HL-60(TB)): 0.00759 µM; CC50 (HL-60(TB); [4]): 0.1 µM
